This note sets out measurements from ChEMBL document CHEMBL3352527, “Phosphorus-nitrogen compounds. Part 29. Syntheses, crystal structures, spectroscopic and stereogenic properties, electrochemical investigations, antituberculosis, antimicrobial and cytotoxic activities and DNA interactions of ansa-spiro-ansa cyclotetraphosphazenes” (2014).

Calls of active or inactive are those of the source. The calls are words filed in the database; no cut-off is given here.

Assay [1] has as its system Bacillus cereus. Put plainly: Antimicrobial activity against Bacillus cereus NRRL-B-3711 after 18 hrs by agar well diffusion assay. In kind it is functional. The essentials:
(§1)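 Bacteria were grown to exponential phase in nutrient broth at 37 °C for 18 h and adjusted to 10^8 cfu/mL against McFarland density. The culture suspension was mixed into the medium and poured into plates with 6.0 mm wells. Each well received 50 of the compound solution in DMSO. Inhibition zone diameter was read in mm; the value is the mean of three experiments.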
In general terms: In agar diffusion tests the substance spreads into inoculated agar from a disc or well.

Assay [2] has as its system Bacillus spizizenii. The assay is described as follows: Antimicrobial activity against Bacillus subtilis ATCC 6633 after 18 hrs by agar well diffusion assay. In kind it is functional. Summed up:
as §1

Assay [3] deals with Escherichia coli. Put plainly: Antimicrobial activity against Escherichia coli ATCC 25922 after 18 hrs by agar well diffusion assay. In kind it is functional. The essentials:
as §1

The test system of assay [4] is Escherichia coli. Put plainly: Binding affinity to Escherichia coli pBR322 plasmid DNA assessed as retardation of electrophoretic migration of supercoiled form I DNA at 312 to 5000 uM after 24 hrs by agarose gel electrophoresis. Summed up: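 pBR322 plasmid DNA was incubated with the compounds at 37 °C for 24 h in the dark. Mixtures were run on a 1% agarose gel in TAE buffer (pH 8.0) for 3 h at 60 V. Mobility of supercoiled form I and nicked form II DNA was compared with untreated plasmid.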

Assay [5] has as its system MCF7. Put plainly: Cytotoxicity against human MCF7 cells assessed as reduction in cell viability at 1 mg/ml after 24 hrs by MTT assay. In kind it is functional. Summed up:
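Cells were exposed to compounds for 24 h, then to MTT for 4 h. Formazan was dissolved in DMSO and absorbance read at 540 nm. Relative viability (%) was determined, with cisplatin as positive control.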
For orientation: Tetrazolium assays rely on reduction of a dye to a coloured formazan, in cell work by metabolically active cells.

Assay [6] has as its system Bacillus spizizenii. Put plainly: Antimicrobial activity against Bacillus subtilis ATCC 6633 at 2500 uM after 18 hrs by agar well diffusion assay. It is filed as functional. The following applies: ATCC 6633, 18 h, read-out: DIZ. Summed up: as §1
Assay [7] has as its system Bacillus spizizenii. Put plainly: Antimicrobial activity against Bacillus subtilis ATCC 6633 at 10 ug after 18 hrs by agar well diffusion assay. It is filed as functional. The following applies: ATCC 6633, 18 h, read-out: DIZ. The essentials: (§2)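 Agar-well diffusion with ampicillin and chloramphenicol as reference antibacterials. Bacteria were grown to exponential phase in nutrient broth at 37 °C for 18 h and adjusted to 10^8 cfu/mL against McFarland density. The suspension was mixed into medium and poured into plates, and 6.0 mm wells were cut. After incubation, inhibition zone diameter was read in mm. Values are the mean of three experiments.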

Assay [8] relates to Bacillus cereus. Put plainly: Antimicrobial activity against Bacillus cereus NRRL-B-3711 at 10 ug after 18 hrs by agar well diffusion assay. It is filed as functional. The following applies: NRRL-B-3711, 18 h, read-out: DIZ. Summed up:
as §2

Assay [9] concerns Pseudomonas aeruginosa. The assay is described as follows: Antimicrobial activity against Pseudomonas aeruginosa ATCC 27853 at 10 ug after 18 hrs by agar well diffusion assay. The conditions noted are these: ATCC 27853, 18 h, read-out: DIZ. In kind it is functional. The essentials:
as §2

The subject of assay [10] is Escherichia coli. The assay is described as follows: Antimicrobial activity against Escherichia coli ATCC 35218 at 10 ug after 18 hrs by agar well diffusion assay. In kind it is functional, organism-based.
The subject of assay [11] is Staphylococcus aureus. Put plainly: Antimicrobial activity against Staphylococcus aureus ATCC 25923 at 10 ug after 18 hrs by agar well diffusion assay. The conditions noted are these: ATCC 25923, 18 h, read-out: DIZ. It is filed as functional. The essentials:
as §2

Assay [12] deals with Escherichia coli. The assay is described as follows: Antimicrobial activity against Escherichia coli ATCC 25922 at 10 ug after 18 hrs by agar well diffusion assay. It is filed as functional. The following applies: ATCC 25922, 18 h, read-out: DIZ. Summed up:
as §2

Assay [13] deals with Bacillus cereus. The assay is described as follows: Antimicrobial activity against Bacillus cereus NRRL-B-3711 at 30 ug after 18 hrs by agar well diffusion assay. In kind it is functional. The conditions noted are these: NRRL-B-3711, 18 h, read-out: DIZ. Summed up: as §2
Assay [14] deals with Escherichia coli. Put plainly: Antimicrobial activity against Escherichia coli ATCC 35218 at 30 ug after 18 hrs by agar well diffusion assay. It is filed as functional. The following applies: ATCC 35218, 18 h, read-out: DIZ. Summed up:
as §2

The test system of assay [15] is Staphylococcus aureus. The assay is described as follows: Antimicrobial activity against Staphylococcus aureus ATCC 25923 at 30 ug after 18 hrs by agar well diffusion assay. The following applies: ATCC 25923, 18 h, read-out: DIZ. In kind it is functional. The essentials: as §2
Assay [16] deals with Bacillus spizizenii. The assay is described as follows: Antimicrobial activity against Bacillus subtilis ATCC 6633 at 30 ug after 18 hrs by agar well diffusion assay. It is filed as functional. The conditions noted are these: ATCC 6633, 18 h, read-out: DIZ. The essentials: as §2
The subject of assay [17] is Escherichia coli. The assay is described as follows: Antimicrobial activity against Escherichia coli ATCC 25922 at 30 ug after 18 hrs by agar well diffusion assay. It is filed as functional. The following applies: ATCC 25922, 18 h, read-out: DIZ. Summed up:
as §2

The test system of assay [18] is Pseudomonas aeruginosa. The assay is described as follows: Antimicrobial activity against Pseudomonas aeruginosa ATCC 27853 at 30 ug after 18 hrs by agar well diffusion assay. It is filed as functional. The following applies: ATCC 27853, 18 h, read-out: DIZ. The essentials:
as §2

For assay [19], the system named is Candida tropicalis. Put plainly: Antimicrobial activity against Candida tropicalis ATCC 13803 at 50 ug after 18 hrs by agar well diffusion assay. In kind it is functional. The following applies: ATCC 13803, 18 h, read-out: DIZ.
In assay [20] the test system is Candida albicans. Put plainly: Antimicrobial activity against Candida albicans ATCC 10231 at 50 ug after 18 hrs by agar well diffusion assay. It is filed as functional. The conditions noted are these: ATCC 10231, 18 h, read-out: DIZ.

For `C1CC2(CCN1)OCCO2`, the entries for the “diameter of the inhibition zone (DIZ)” value in assay [1], in assay [2] and in assay [3] were 13 mm, 12 mm and 11 mm, respectively.
Regarding `[K+].[K+].[O-]c1ccccc1CNCCCNCc1ccccc1[O-]`, the “diameter of the inhibition zone (DIZ)” value in assay [1] came out at 11 mm; in assay [3], 10.3 mm.
`Cl[P@@]12=NP34=N[P@](Cl)(=NP(N5CCCCC5)(N5CCCCC5)=N1)Oc1ccccc1CN3CCN4Cc1ccccc1O2` (mixture of isomers): the outcome in [4] was Active. In assay [5], the Activity was 40%.
With `Cl[P@@]12=NP34=N[P@](Cl)(=NP(N5CCC6(CC5)OCCO6)(N5CCC6(CC5)OCCO6)=N1)Oc1ccccc1CN3CCCN4Cc1ccccc1O2` (mixture of isomers), the result in assay [5] was inactive.
Consider `ClP12=NP34=N[P@](Cl)(=NP(N5CCCCC5)(N5CCCCC5)=N1)Oc1ccccc1CN3CCCN4Cc1ccccc1O2` (single isomer, unassigned), for which the outcome in [4] was Active. For the same molecule, the zone of inhibition at 2500 µM in assay [6] came to 9 mm. Also, in assay [5], the Activity was determined as 40%.
Turning to `ClP12=NP34=NP(Cl)(=NP(N5CCC6(CC5)OCCO6)(N5CCC6(CC5)OCCO6)=N1)Oc1ccccc1CN3CCCN4Cc1ccccc1O2` (single isomer, unassigned), in assay [6], the zone of inhibition at 2500 µM is 7 mm. In assay [5], the result was inactive.
Consider `ClP12=NP(N3CCC4(CC3)OCCO4)(N3CCC4(CC3)OCCO4)=N[P@@]3(Cl)=N[P@]4(=N1)N(CCN4Cc1ccccc1O3)Cc1ccccc1O2` (single isomer, unassigned), for which the result in assay [5] was inactive.
With `ClP12=NP34=N[P@](Cl)(=NP(N5CCC6(CC5)OCCO6)(N5CCC6(CC5)OCCO6)=N1)Oc1ccccc1CN3CCN4Cc1ccccc1O2` (single isomer, unassigned), in assay [5], the result was inactive.
Consider `CC1(C)S[C@@H]2[C@H](NC(=O)[C@H](N)c3ccccc3)C(=O)N2[C@H]1C(=O)O` [AMPICILLIN], for which the zone of inhibition at 10 µg/disc in assay [7] turned out to be 30.3 mm; in assay [8] it was 10 mm; in [9], 28 mm; in assay [11], 35 mm; in [12] it was 20.3 mm. Besides, in assay [10], the “diameter of the inhibition zone (DIZ)” value was “inactive”.
In the case of `O=C(N[C@H](CO)[C@H](O)c1ccc([N+](=O)[O-])cc1)C(Cl)Cl` [CHLORAMPHENICOL], the zone of inhibition at 30 µg/disc in [13] came to 23.4 mm; in assay [14] it was 10.5 mm; in [15] it was 29.6 mm; in assay [16], 31 mm; in assay [17] it was 26.6 mm; in [18], 21.9 mm.
Take `CC(=O)N1CCN(c2ccc(OCC3COC(Cn4ccnc4)(c4ccc(Cl)cc4Cl)O3)cc2)CC1` (stereo unspecified) [KETOCONAZOLE]: the figures for the zone of inhibition at 50 µg/disc in [19] and in assay [20] were 29 mm and 30 mm, respectively.
On to `C1CCNCC1` [PIPERIDINE], for which the “diameter of the inhibition zone (DIZ)” value came out at 13 mm in [1] and 11 mm in [3].
